Among the data in PubChem BioAssay AID686992 (Broad Institute, 2013) are activation values, retold here.

The structures appear in SMILES notation. Several values for one entry are separate records, joined by “and”; a condition that tells them apart may be missing. Identical values can stand only once. Out of some 260,000 compounds screened, about 960 (0.37%) were called active. This excerpt belongs to a sample that is enriched for actives. Unmarked numbers belong to inactive results.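 Rule for the calls: active = mean E-selectin-positive cell signal at least 10% of the positive control, reached in at least 60% of replicates, without over 20% cell loss; inconclusive = no rule given, readout overlaps actives, possibly toxicity-flagged; inactive = the rest, including those meeting only one limit.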

In this test the target is E-selectin (Homo sapiens) (UniProt P16581). Description: E-selectin induction in HUVECs, primary screen, imaging, HUVEC, immunofluorescence imaging, single point (AID 686992).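 Note: measured in HUVEC primary endothelial cells; signal is the percent of cells scored E-selectin positive by PE staining.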 The note with it: at 7.58 µM, stronger effect = higher value, normalized: neutral wells 0, TNF-alpha wells 100. Summed up: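 System: HUVEC / Compound: single concentration / Signal: immunofluorescence imaging / Read-out: percent E-selectin-positive cells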
E-selectin (Homo sapiens), sequence (P16581 whole entry, looked up): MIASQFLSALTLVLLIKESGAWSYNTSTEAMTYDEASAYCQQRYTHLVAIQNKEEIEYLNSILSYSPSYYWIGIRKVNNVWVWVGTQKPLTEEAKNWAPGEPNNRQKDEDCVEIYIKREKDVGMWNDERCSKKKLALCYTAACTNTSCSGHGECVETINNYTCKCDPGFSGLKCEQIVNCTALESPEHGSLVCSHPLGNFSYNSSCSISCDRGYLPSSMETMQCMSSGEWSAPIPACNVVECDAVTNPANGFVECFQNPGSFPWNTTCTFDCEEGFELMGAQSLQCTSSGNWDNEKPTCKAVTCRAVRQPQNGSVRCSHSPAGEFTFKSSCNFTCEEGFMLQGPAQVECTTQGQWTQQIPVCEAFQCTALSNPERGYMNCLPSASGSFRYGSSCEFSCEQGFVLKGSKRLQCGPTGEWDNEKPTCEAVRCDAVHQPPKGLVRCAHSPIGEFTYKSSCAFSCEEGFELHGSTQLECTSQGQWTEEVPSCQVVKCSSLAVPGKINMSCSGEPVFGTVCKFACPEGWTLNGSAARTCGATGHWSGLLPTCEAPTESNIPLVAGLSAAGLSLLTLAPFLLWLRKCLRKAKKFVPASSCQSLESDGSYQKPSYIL
Regarding `COc1cc(OC)cc(-c2cc3ccc(F)cc3cn2)c1`, the activation was 0.221%.
As for `Cc1ccc(CSc2nc3[nH]ncc3c(=O)[nH]2)cc1`, the activation is 92.1% (active).
As to `O=C(c1ccc(F)cc1)N1CC(=O)N2[C@@H](CO)[C@@H](c3ccc(C#Cc4ccc(F)cc4)cc3)[C@@H]2C1`, the activation was -0.811%.
`CN[C@H]1C[C@H]2c3cc(Oc4ccccc4C)ccc3CCN2C(=O)[C@H]1[C@H](C)O`: the activation was -1.54%.
On to `Cc1ccccc1-c1csc(C(O)c2cccc(Cl)c2)n1` (configuration not stated), for which the activation was 0.0645%.
For the compound `C[C@@H]1CN([C@@H](C)CO)C(=O)c2cc(-c3ccccc3F)cnc2O[C@@H]1CN(C)Cc1cccc(F)c1`, the activation was -0.0955%.
Regarding `COc1ccc(C2/C=C\CN(CC(C)C)CC(=O)N2Cc2ccc(F)cc2)cc1` (configuration not stated), the activation was -0.215%.
For `CCCCCCN1C[C@H](O)[C@@H](n2cc(C3CC3)nn2)C[C@@H]1c1ccc(Cl)cc1`, the activation was -0.106%.
For the compound `CO[C@@H]1CN(C)C(=O)c2cc(NS(=O)(=O)c3ccc(C)cc3)ccc2OC[C@H](C)N(Cc2nccs2)C[C@@H]1C`, the activation is -0.0505%.
For the compound `C[C@H]1CN([C@@H](C)CO)C(=O)c2cccc(NC(=O)c3cnccn3)c2O[C@H]1CN(C)C(=O)Nc1ccccc1`, the activation was 0.886%.
As for `COC(=O)C[C@H]1CC[C@H]2[C@@H](COc3ccc(NC(=O)Nc4cccc(F)c4)cc3C(=O)N2C)O1`, the activation is -0.114%.
For the compound `NC(=S)NN=Cc1ccc(OC(=O)COc2cc(Cl)c(Cl)cc2Cl)cn1`, the activation is 0.0825%.
For the compound `COc1ccc(N2CCN(C(=O)CNC(=O)c3ccc(Br)o3)CC2)cc1`, the activation was -0.05%.
With `O=C(c1cccnc1)N1C[C@@H]2[C@H](c3ccccc31)[C@@H](CO)N2C(=O)Nc1ccc(F)cc1`, the activation is 0.778%.
The result for `COc1ccc(C2=NN(C(=O)c3ccccc3C(=O)O)C(c3ccccc3O)C2)cc1` (configuration not stated) reads 55.5% (active); that for `COc1cccc(-c2nc3nc(C)cc(C)n3c2NC2CCCCC2)c1`, -0.154%; that for `COC(=O)C[C@@H]1CC[C@@H]2[C@H](COc3ccc(NC(=O)c4cccc(F)c4)cc3C(=O)N2C)O1`, 0.16%.
The result for `CCOC(=O)C1C(C)C(C(C)(C)C)N(S(=O)(=O)c2ccc(C)cc2)C1c1ccccc1` (configuration not stated) reads -0.306%; that for `Cc1cc2ccccc2n1CCNC(=O)COc1ccc2ccccc2c1`, 51.8% (active).
On to `COc1ccc2c3c([nH]c2c1)[C@@H](CO)N(C)CC31CCN(S(=O)(=O)c2ccc(C)cc2)CC1`, for which the activation was -0.271%.
`CCOCCCn1c(NN)nc2ccccc2c1=O`: the activation is -0.132%.
Take `CC(Sc1ccc(S(=O)(=O)N2CCN(C)CC2)cn1)C(=O)NC1CCCC(C)C1C` (configuration not stated): the activation was -0.0545%.
As for `Cc1nc(N2CCC(C)CC2)c2c(C)c(C(=O)Nc3cc(F)ccc3C)sc2n1`, the activation is 0.651%.
With `CCOC(=O)C1CCN(C(=O)c2ccc3c(=O)n4nc(Nc5ccccc5CC)sc4nc3c2)CC1`, the activation was -0.0345%.
On to `COc1ccc(C2=NN(C(C)=O)C(c3ccccc3)C2)cc1` (configuration not stated), for which the activation was 0.176%.
With `COCCCNC(=O)C[C@H]1C[C@@]2(C(=O)OC)C(=C[C@H](C(C)(C)C)O[C@@H]2C)N(Cc2ccc3c(c2)OCO3)C1=O`, the activation was -0.0885%.
For the compound `COC(=O)C[C@@H]1CC[C@@H]2[C@@H](COc3ccc(NC(=O)C4CCOCC4)cc3C(=O)N2C)O1`, the activation was 0.061%.
On to `COc1ccc(S(=O)(=O)NCCOc2ccccc2)cc1F`, for which the activation is -0.118%.
In the case of `C[C@H](CO)N1C[C@H](C)[C@@H](CN(C)S(=O)(=O)c2ccc(F)cc2)Oc2c(NC(=O)Nc3ccccc3)cccc2C1=O`, the activation was 0.238% and 0.231%.
Turning to `CC1=C(C(=O)N(C(C)C)C(C)C)CC(CC(=O)NCCCCc2ccccc2)C(=O)N1CCC1=CCCCC1` (configuration not stated), the activation was 1.3%.
The value for `COc1cccc(-c2ccc3c(c2)N(Cc2ccccc2OC)C(=O)C(C)S3)c1` (configuration not stated) was -0.102%.
As to `Cc1ccc(Nc2nc(-c3sc(NC(=O)c4ccccc4)nc3C)cs2)cc1`, the activation is 0.138%.
Regarding `Cc1cccc(NC(=O)CSc2nc3[nH]ncc3c(=O)[nH]2)c1`, the activation is -0.483%.
In the case of `CC(=O)OCC1(O)CC23CCC4c5ccoc5CCC4(C)C2CCC1C3` (configuration not stated), the activation was 0.708%.
`CCCCCCCNC(=O)C1(CC2CC(c3cccc(Br)c3)=NO2)CCN(C(=O)c2cc(OCC)c(OCC)c(OCC)c2)CC1` (configuration not stated): the activation was 0.076%.
As to `C[C@H](CO)N1C[C@H](C)[C@@H](CN(C)Cc2ccc(C(F)(F)F)cc2)OCc2ccccc2-c2c(n(C)c3ccccc23)C1=O`, the activation was -0.577%.
As for `C[C@H](CO)N1C[C@H](C)[C@H](CN(C)S(=O)(=O)c2ccccc2)Oc2c(NC(=O)Nc3ccccc3)cccc2C1=O`, the activation was 392% (active).
As to `COC(=O)C1=CN(c2c(C)cc(C)cc2C)C(N)=C(C#N)C1c1cccc(F)c1` (configuration not stated), the activation was -0.0735%.
Consider `CCCc1ccc(S(=O)(=O)N2CCN(C(=O)c3cc(C)on3)CC2)cc1`, for which the activation is -0.187%.
Take `COc1ccc(S(=O)(=O)N(C)C[C@H]2Oc3ccc(NC(=O)Nc4c(C)noc4C)cc3C(=O)N([C@H](C)CO)C[C@H]2C)cc1`: the activation was 45.3% (active).
Regarding `COc1ccc(S(=O)(=O)NCC(=O)NCc2cc(=O)n(C)c(=O)n2C)cc1F`, the activation was 79.6% (active).
The result for `Cc1ccc(S(=O)(=O)N2CCN(C(=O)Cc3sc(C)nc3-c3ccc(F)cc3)CC2)c(C)c1` reads 62.2% (active); that for `CCOC(=O)C1=C(C(=O)OCC)C2N(Cc3ccc(C#N)cc3)c3ccccc3[C@@]23C[C@@H](C(=O)OC)N(S(=O)(=O)c2ccc(F)cc2)C3=N1` (some centres not stated), -0.148%; that for `CSc1ncccc1C(=O)N1CCCC(Nc2ccc(F)c(F)c2)C1` (configuration not stated), -0.156%.
For `Cc1ccc(Nc2nnc(SC(C)C(=O)NC3CC3)s2)cc1` (configuration not stated), the activation was -0.687%.
Regarding `O=C(Nc1ccc(Br)cc1)c1cc(S(=O)(=O)Nc2ccccn2)ccc1Cl`, the activation is 0.225%.
The value for `C[C@H]1CN([C@@H](C)CO)C(=O)c2cccc(NS(=O)(=O)c3cn(C)cn3)c2O[C@H]1CN(C)C(=O)Nc1ccc2c(c1)OCO2` was -9.5%; that for `COc1ccc2c3c(n(C)c2c1)[C@@H](CO)N(C(=O)c1cnccn1)CC31CCN(C(C)=O)CC1` was -0.0775%; that for `CN1C(=O)c2cc(NC(=O)C3CCOCC3)ccc2OC[C@@H]2O[C@H](CC(=O)NCc3ccccc3F)CC[C@H]21` was 99.5% (active).
The value for `C[C@@H]1CN([C@@H](C)CO)C(=O)Cc2cc(NC(=O)NC3CCCCC3)ccc2O[C@H]1CN(C)C(=O)Nc1ccc(C(F)(F)F)cc1` was 0.389%; that for `O=S(=O)(NCCCN1CCOCC1)c1ccc(F)c(Cl)c1` was 82.5% (active); that for `COc1ccc2sc(-c3ccc(N(C)C)cc3)c(C#CCO)c2c1` was 0.712%.
On to `C[C@@H]1CN([C@H](C)CO)C(=O)Cc2cc(NC(=O)Nc3ccccc3)ccc2O[C@H]1CN(C)Cc1ccc(Cl)c(Cl)c1`, for which the activation was 0.392%.
In the case of `C[C@H]1CN([C@@H](C)CO)C(=O)Cc2cc(NC(=O)Cc3cn(C)c4ccccc34)ccc2O[C@@H]1CN(C)Cc1ccccc1`, the activation is 0.509%.
With `CC1CC(=O)Nc2ccccc2N1C(=O)COc1ccc2cc(Br)ccc2c1` (configuration not stated), the activation was 0.0775%.
Consider `CC(C)C[C@H]1CN([C@@H](CC(C)C)CN2CCC[C@@H]2CN2C(=O)C(=O)NC[C@@H]2Cc2ccccc2)C(=O)C(=O)N1CCc1ccccc1`, for which the activation was 0.726%.
`CO[C@H]1CN(C)C(=O)c2cc(NC(=O)C3CCOCC3)ccc2OC[C@@H](C)N(Cc2cccnc2)C[C@@H]1C`: the activation is -0.0535%.
`O=Cc1cn(-c2ccccc2)nc1-c1ccccn1`: the activation was 31.7% (active).
As for `Cc1c(CC(=O)NCC(=O)NCC(=O)O)c(=O)oc2cc3oc4c(c3cc12)CCCC4`, the activation is 44.8% (active).
As for `COc1ccccc1-c1ccc([C@H]2[C@H](CO)N(C(=O)C3CC3)C23CN(C(C)=O)C3)cc1`, the activation is -0.188%.
As to `C[C@H]1CN([C@@H](C)CO)C(=O)Cc2cc(NC(=O)C3CC3)ccc2O[C@@H]1CN(C)S(=O)(=O)c1cccs1`, the activation was 55.7% (active).
For `Cc1cc(S(=O)(=O)c2cc3ccc(O)c(C)c3oc2=O)ccc1F`, the activation was 69.9% (active).
The result for `COc1ccc(S(=O)(=O)N(C)CC(=O)NCCCN2CCOCC2)cc1Cl` reads 0.0915%; that for `COC(=O)C[C@@H]1CC[C@@H]2[C@H](COc3ccc(NC(=O)Nc4cccc(F)c4)cc3C(=O)N2C)O1`, 59.2% (active); that for `COc1ccc2c3c(n(C)c2c1)[C@@H](CO)N(Cc1ccccc1OC)CC31CN(CC2CCOCC2)C1`, -0.609%.
Take `Cc1ccccc1NC(=O)c1cc(S(=O)(=O)Nc2cccc(C(=O)O)c2)ccc1Cl`: the activation was 65.6% (active).
Take `C[C@@H]1CN([C@@H](C)CO)C(=O)c2cc(Br)cnc2O[C@@H]1CN(C)C(=O)C1CCCCC1`: the activation was -0.284% and 0.234%.
